{
  "source": "ChEMBL document CHEMBL1671716",
  "about": "“Antimicrobial susceptibility patterns for recent clinical isolates of anaerobic bacteria in South Korea” (2010)",
  "key": {"[1]": {"test_system": "Hoylesella oralis", "assay": "Antimicrobial activity against Prevotella oralis assessed as percent resistant isolates after 48 hrs by agar dilution method", "assay_type": "functional", "in_short": "(§1)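 CLSI agar dilution on recent Korean clinical anaerobe isolates. Inoculum 10^5 CFU per spot by replicator. Plates incubated in an anaerobic chamber at 37°C for 48 h. For piperacillin plus tazobactam, tazobactam was held constant at 4 μg/ml. Resistance and susceptibility rates derived from MICs.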"}, "[2]": {"test_system": "Finegoldia magna", "assay": "Antimicrobial activity against Finegoldia magna after 48 hrs by agar dilution method", "assay_type": "functional", "in_short": "(§2)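 CLSI agar dilution (M11-A7); inoculum 10^5 CFU applied by replicator; plates incubated anaerobically 48 h at 37°C. For piperacillin-tazobactam, tazobactam held constant at 4 μg/ml.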"}, "[3]": {"test_system": "Eggerthella lenta", "assay": "Antimicrobial activity against Eubacterium lentum assessed as percent resistant isolates after 48 hrs by agar dilution method", "assay_type": "functional", "in_short": "as §1"}, "[4]": {"test_system": "Bifidobacterium sp.", "assay": "Antimicrobial activity against Bifidobacterium sp. assessed as percent resistant isolates after 48 hrs by agar dilution method", "assay_type": "functional", "in_short": "as §1"}, "[5]": {"test_system": "Schaalia meyeri", "assay": "Antimicrobial activity against Actinomyces meyeri assessed as percent resistant isolates after 48 hrs by agar dilution method", "assay_type": "functional", "in_short": "as §1"}, "[6]": {"test_system": "Bacteroides thetaiotaomicron", "assay": "Antimicrobial activity against Bacteroides thetaiotaomicron assessed as percent susceptible isolates after 48 hrs by agar dilution method", "assay_type": "functional"}, "[7]": {"test_system": "Bacteroides ovatus", "assay": "Antimicrobial activity against Bacteroides ovatus after 48 hrs by agar dilution method", "assay_type": "functional", "in_short": "(§3)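 MICs on clinical anaerobe isolates by the CLSI agar dilution method. Inoculum of 10^5 CFU applied with a Steers replicator. Plates incubated 48 h at 37°C in an anaerobic chamber.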"}, "[8]": {"test_system": "Hoylesella oralis", "assay": "Antimicrobial activity against Prevotella oralis assessed as percent susceptible isolates after 48 hrs by agar dilution method", "assay_type": "functional", "in_short": "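CLSI agar dilution MIC testing of clinical isolates. 10^5 CFU spotted by replicator, plates incubated 48 h at 37°C in an anaerobic chamber. Susceptibility rates derived from the MICs.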"}, "[9]": {"test_system": "Eubacterium sp.", "assay": "Antimicrobial activity against Eubacterium sp. assessed as percent resistant isolates after 48 hrs by agar dilution method", "assay_type": "functional", "in_short": "as §1"}, "[10]": {"test_system": "Phocaeicola vulgatus", "assay": "Antimicrobial activity against Bacteroides vulgatus assessed as percent susceptible isolates after 48 hrs by agar dilution method", "assay_type": "functional"}, "[11]": {"test_system": "Bacteroides caccae", "assay": "Antimicrobial activity against Bacteroides caccae assessed as percent susceptible isolates after 48 hrs by agar dilution method", "assay_type": "functional"}, "[12]": {"test_system": "Bacteroides ovatus", "assay": "Antimicrobial activity against Bacteroides ovatus assessed as percent resistant isolates after 48 hrs by agar dilution method", "assay_type": "functional", "in_short": "as §1"}, "[13]": {"test_system": "Parvimonas micra", "assay": "Antimicrobial activity against Peptostreptococcus micros after 48 hrs by agar dilution method", "assay_type": "functional", "in_short": "as §2"}, "[14]": {"test_system": "Actinomyces naeslundii", "assay": "Antimicrobial activity against Actinomyces naeslundii after 48 hrs by agar dilution method", "assay_type": "functional", "in_short": "as §3"}, "[15]": {"test_system": "Schaalia odontolytica", "assay": "Antimicrobial activity against Actinomyces odontolyticus assessed as percent susceptible isolates after 48 hrs by agar dilution method", "assay_type": "functional"}, "[16]": {"test_system": "Bacteroides caccae", "assay": "Antimicrobial activity against Bacteroides caccae assessed as percent resistant isolates after 48 hrs by agar dilution method", "assay_type": "functional", "in_short": "as §1"}, "[17]": {"test_system": "Bifidobacterium adolescentis", "assay": "Antimicrobial activity against Bifidobacterium adolescentis after 48 hrs by agar dilution method", "assay_type": "functional", "in_short": "as §3"}, "[18]": {"test_system": "Finegoldia magna", "assay": "Antimicrobial activity against Finegoldia magna assessed as percent susceptible isolates after 48 hrs by agar dilution method", "assay_type": "functional", "in_short": "as §2"}, "[19]": {"test_system": "Prevotella buccae", "assay": "Antimicrobial activity against Prevotella buccae assessed as percent resistant isolates after 48 hrs by agar dilution method", "assay_type": "functional, Segatella buccae", "in_short": "as §1"}, "[20]": {"test_system": "Parabacteroides distasonis", "assay": "Antimicrobial activity against Bacteroides distasonis assessed as percent resistant isolates after 48 hrs by agar dilution method", "assay_type": "functional", "in_short": "as §1"}, "[21]": {"test_system": "Peptostreptococcus anaerobius", "assay": "Antimicrobial activity against Peptostreptococcus anaerobius assessed as percent susceptible isolates after 48 hrs by agar dilution method", "assay_type": "functional", "in_short": "as §1"}, "[22]": {"test_system": "Anaerococcus prevotii", "assay": "Antimicrobial activity against Anaerococcus prevotii after 48 hrs by agar dilution method", "assay_type": "functional", "in_short": "as §3"}, "[23]": {"test_system": "Bifidobacterium sp.", "assay": "Antimicrobial activity against Bifidobacterium sp. assessed as percent susceptible isolates after 48 hrs by agar dilution method", "assay_type": "functional", "in_short": "as §2"}, "[24]": {"test_system": "Eggerthella lenta", "assay": "Antimicrobial activity against Eubacterium lentum assessed as percent susceptible isolates after 48 hrs by agar dilution method", "assay_type": "functional", "in_short": "as §2"}, "[25]": {"test_system": "Parabacteroides distasonis", "assay": "Antimicrobial activity against Bacteroides distasonis assessed as percent susceptible isolates after 48 hrs by agar dilution method", "assay_type": "functional"}, "[26]": {"test_system": "Prevotella buccae", "assay": "Antimicrobial activity against Prevotella buccae assessed as percent susceptible isolates after 48 hrs by agar dilution method", "assay_type": "functional, Segatella buccae", "in_short": "as §2"}, "[27]": {"test_system": "Prevotella intermedia", "assay": "Antimicrobial activity against Prevotella intermedia assessed as percent resistant isolates after 48 hrs by agar dilution method", "assay_type": "functional", "in_short": "as §1"}, "[28]": {"test_system": "Eubacterium sp.", "assay": "Antimicrobial activity against Eubacterium sp. assessed as percent susceptible isolates after 48 hrs by agar dilution method", "assay_type": "functional", "in_short": "as §2"}, "[29]": {"test_system": "Peptostreptococcus anaerobius", "assay": "Antimicrobial activity against Peptostreptococcus anaerobius after 48 hrs by agar dilution method", "assay_type": "functional", "in_short": "as §2"}, "[30]": {"test_system": "Bifidobacterium adolescentis", "assay": "Antimicrobial activity against Bifidobacterium adolescentis assessed as percent susceptible isolates after 48 hrs by agar dilution method", "assay_type": "functional"}, "[31]": {"test_system": "Schaalia odontolytica", "assay": "Antimicrobial activity against Actinomyces odontolyticus assessed as percent resistant isolates after 48 hrs by agar dilution method", "assay_type": "functional", "in_short": "as §1"}, "[32]": {"test_system": "Prevotella intermedia", "assay": "Antimicrobial activity against Prevotella intermedia after 48 hrs by agar dilution method", "assay_type": "functional", "in_short": "as §2"}, "[33]": {"test_system": "Finegoldia magna", "assay": "Antimicrobial activity against Finegoldia magna assessed as percent resistant isolates after 48 hrs by agar dilution method", "assay_type": "functional", "in_short": "as §1"}, "[34]": {"test_system": "Bacteroides fragilis", "assay": "Antimicrobial activity against Bacteroides fragilis assessed as percent susceptible isolates after 48 hrs by agar dilution method", "assay_type": "functional"}, "[35]": {"test_system": "Prevotella bivia", "assay": "Antimicrobial activity against Prevotella bivia assessed as percent resistant isolates after 48 hrs by agar dilution method", "assay_type": "functional", "in_short": "as §1"}, "[36]": {"test_system": "Schaalia meyeri", "assay": "Antimicrobial activity against Actinomyces meyeri assessed as percent susceptible isolates after 48 hrs by agar dilution method", "assay_type": "functional"}, "[37]": {"test_system": "Bifidobacterium sp.", "assay": "Antimicrobial activity against Bifidobacterium sp. after 48 hrs by agar dilution method", "assay_type": "functional", "in_short": "as §3"}, "[38]": {"test_system": "Actinomyces israelii", "assay": "Antimicrobial activity against Actinomyces israelii assessed as percent resistant isolates after 48 hrs by agar dilution method", "assay_type": "functional", "in_short": "as §1"}, "[39]": {"test_system": "Phocaeicola vulgatus", "assay": "Antimicrobial activity against Bacteroides vulgatus after 48 hrs by agar dilution method", "assay_type": "functional", "in_short": "as §3"}},
  "data": [
    {"smiles": "COc1c(N2C[C@@H]3CCCN[C@@H]3C2)c(F)cc2c(=O)c(C(=O)O)cn(C3CC3)c12", "note": "[MOXIFLOXACIN]", "values": [
      {"measurement": "Activity", "setting": "[1]", "result": 11, "unit": "%"},
      {"measurement": "MIC50", "setting": "[2]", "result": 0.5, "unit": "mg/L"},
      {"measurement": "MIC90", "setting": "[2]", "result": 8, "unit": "mg/L"},
      {"measurement": "Activity", "setting": "[3]", "result": 0, "unit": "%"},
      {"measurement": "Activity", "setting": "[4]", "result": 0, "unit": "%"},
      {"measurement": "Activity", "setting": "[5]", "result": 0, "unit": "%"},
      {"measurement": "Activity", "setting": "[6]", "result": 72, "unit": "%"},
      {"measurement": "MIC50", "setting": "[7]", "result": 2, "unit": "mg/L"},
      {"measurement": "MIC90", "setting": "[7]", "result": 16, "unit": "mg/L"},
      {"measurement": "Activity", "setting": "[8]", "result": 56, "unit": "%"},
      {"measurement": "Activity", "setting": "[9]", "result": 0, "unit": "%"},
      {"measurement": "Activity", "setting": "[10]", "result": 72, "unit": "%"},
      {"measurement": "Activity", "setting": "[11]", "result": 72, "unit": "%"},
      {"measurement": "Activity", "setting": "[12]", "result": 18, "unit": "%"},
      {"measurement": "MIC50", "setting": "[13]", "result": 0.125, "unit": "mg/L"},
      {"measurement": "MIC90", "setting": "[13]", "result": 0.25, "unit": "mg/L"},
      {"measurement": "MIC50", "setting": "[14]", "result": 1, "unit": "mg/L"},
      {"measurement": "MIC90", "setting": "[14]", "result": 2, "unit": "mg/L"},
      {"measurement": "Activity", "setting": "[15]", "result": 92, "unit": "%"},
      {"measurement": "Activity", "setting": "[16]", "result": 18, "unit": "%"},
      {"measurement": "MIC50", "setting": "[17]", "result": 1, "unit": "mg/L"},
      {"measurement": "MIC90", "setting": "[17]", "result": 2, "unit": "mg/L"},
      {"measurement": "Activity", "setting": "[18]", "result": 60, "unit": "%"},
      {"measurement": "Activity", "setting": "[19]", "result": 11, "unit": "%"},
      {"measurement": "Activity", "setting": "[20]", "result": 18, "unit": "%"},
      {"measurement": "Activity", "setting": "[21]", "result": 92, "unit": "%"},
      {"measurement": "MIC50", "setting": "[22]", "result": 0.25, "unit": "mg/L"},
      {"measurement": "MIC90", "setting": "[22]", "result": 8, "unit": "mg/L"},
      {"measurement": "Activity", "setting": "[23]", "result": 92, "unit": "%"},
      {"measurement": "Activity", "setting": "[24]", "result": 92, "unit": "%"},
      {"measurement": "Activity", "setting": "[25]", "result": 72, "unit": "%"},
      {"measurement": "Activity", "setting": "[26]", "result": 56, "unit": "%"},
      {"measurement": "Activity", "setting": "[27]", "result": 0, "unit": "%"},
      {"measurement": "Activity", "setting": "[28]", "result": 92, "unit": "%"},
      {"measurement": "MIC50", "setting": "[29]", "result": 0.125, "unit": "mg/L"},
      {"measurement": "MIC90", "setting": "[29]", "result": 0.25, "unit": "mg/L"},
      {"measurement": "Activity", "setting": "[30]", "result": 92, "unit": "%"},
      {"measurement": "Activity", "setting": "[31]", "result": 0, "unit": "%"},
      {"measurement": "MIC", "setting": "[32]", "result": 0.5, "unit": "mg/L"},
      {"measurement": "MIC50", "setting": "[32]", "result": 0.5, "unit": "mg/L"},
      {"measurement": "MIC90", "setting": "[32]", "result": 0.5, "unit": "mg/L"},
      {"measurement": "Activity", "setting": "[33]", "result": 27, "unit": "%"},
      {"measurement": "Activity", "setting": "[34]", "result": 84, "unit": "%"},
      {"measurement": "Activity", "setting": "[35]", "result": 11, "unit": "%"},
      {"measurement": "Activity", "setting": "[36]", "result": 92, "unit": "%"},
      {"measurement": "MIC50", "setting": "[37]", "result": 1, "unit": "mg/L"},
      {"measurement": "MIC90", "setting": "[37]", "result": 2, "unit": "mg/L"},
      {"measurement": "Activity", "setting": "[38]", "result": 0, "unit": "%"},
      {"measurement": "MIC50", "setting": "[39]", "result": 2, "unit": "mg/L"},
      {"measurement": "MIC90", "setting": "[39]", "result": 16, "unit": "mg/L"}
    ]}
  ]
}
